Screening results (PubChem)
Sampled rows, rich in hits. Any-hit rate of the full collection: about 3.5%.
RGS4 pot = potentiators or activators of RGS4 | HEK293 M3R/inducible RGS4, carbachol calcium flux Fluo4; active compounds read low | B-score at 10 µM | actives 0.92% (n = 310,000) | AID 463111;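 active means B-score of the integrated calcium signal more than 4 SD below the library mean, with starting fluorescence not abnormally high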;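 further: negative B-score means reduced calcium response which marks RGS4 activation or potentiation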
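Reagent: ECmax carbachol challenge; Test system: M3R-expressing HEK293 line, RGS4 induced by doxycycline; Schedule: overnight RGS4 induction, 30 min dye load 37 °C, 20 min compound RT; Detection: calcium dye Fluo4 fluorescence; Read-out: Agonist-evoked peak-minus-minimum fluorescence over baseline, integrated ratio, B score.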
MrgX1 ag = human MrgX1 receptor agonism, primary screen | Q96LB2 | MrgX1-HEK293 cells, Fluo-4 calcium fluorescence, agonist mode; active compounds read high | B-score at 10 µM | actives 0.44% (n = 310,000) | AID 588627;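 active means calcium response B-score plate-corrected fluorescence ratio at least 3 library SD, with starting fluorescence B-score inside 5 SD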
Target sequence (Q96LB2 whole entry, looked up): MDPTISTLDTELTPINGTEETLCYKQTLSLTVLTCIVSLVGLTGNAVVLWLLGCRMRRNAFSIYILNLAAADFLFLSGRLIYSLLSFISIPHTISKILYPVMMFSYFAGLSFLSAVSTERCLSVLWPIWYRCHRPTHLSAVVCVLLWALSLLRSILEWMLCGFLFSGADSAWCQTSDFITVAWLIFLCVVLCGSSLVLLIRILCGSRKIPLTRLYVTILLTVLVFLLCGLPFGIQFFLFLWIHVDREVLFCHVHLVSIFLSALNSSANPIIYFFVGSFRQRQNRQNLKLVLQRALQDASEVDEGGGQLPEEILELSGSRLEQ
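Test system: HEK293 cells stably expressing human MrgX1 receptor; amount: 15,000 cells per well; doses: compound delivered in addition one of three; times: overnight plating before 1 h dye loading; detection: Fluo-4 NW calcium-flux fluorescence, kinetic read; read-out basis: B-scored fluorescence response ratio; controls: positive and negative controls per plate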
RGS4 block = human RGS4 inhibition | P49798 | HEK293 M3R/RGS4 inducible, Fluo-4 calcium flux; active compounds read high; triggered by carbachol at its EC20 | B-score at 10 µM | actives 0.45% (n = 310,000) | AID 463165;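 active means B-score, a plate-corrected calcium signal, over three deviations above library mean, with baseline fluorescence within five deviations of library mean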;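 further: RGS4 expression induced by doxycycline in cells with stable M3 receptor; B-score is computed from the integrated fluorescence ratio over baseline after carbachol; higher B-score means a larger calcium signal and so more RGS4 inhibition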
Target sequence (P49798 whole entry, looked up): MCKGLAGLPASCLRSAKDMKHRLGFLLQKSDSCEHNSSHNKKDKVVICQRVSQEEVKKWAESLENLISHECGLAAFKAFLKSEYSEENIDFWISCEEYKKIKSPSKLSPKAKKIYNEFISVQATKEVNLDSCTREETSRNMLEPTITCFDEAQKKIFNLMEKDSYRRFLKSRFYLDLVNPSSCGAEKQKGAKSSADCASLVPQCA
MrgX1 PAM = allosterically activates human MrgX1 receptor signaling; Q96LB2; MrgX1-HEK293, Fluo-4 calcium flux, FDSS; active compounds read high; B-score at 10 µM; actives 0.63% (n = 310,000); AID 588675;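 active means plate-corrected calcium response at least 3 library SD above typical, normal starting fluorescence, not activating the receptor alone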;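 further: compound read alongside a low EC10 to EC30 dose of BAM8-22 agonist; peak minus trough fluorescence over baseline measured at the second addition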
MrgX1 antagonist = human MrgX1 receptor antagonism, primary screen | Q96LB2 | MRGX1-HEK293 calcium flux, Fluo-4, BAM8-22 antagonism; active compounds read low | B-score at 10 µM | actives 1.3% (n = 310,000) | AID 588676;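 active means calcium-response B-score plate-corrected more than 3 library SD below zero, starting fluorescence within 5 deviations, no agonist response on first addition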;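 further: peak minus trough fluorescence over baseline after final BAM8-22 challenge near maximal dose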
RGS4 inh valid = validation of RGS4 inhibitors | actives 65% (n = 1,700) | calcium response, % at 10 µM | HEK293 M3R/RGS4, carbachol calcium Fluo-4 fluorescence; carbachol added at its EC20; 0 = buffer wells, 100 = carbachol control | shares compounds with RGS4 block;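 active means duplicate-averaged calcium response above the buffer-only control mean plus 5 SD of those controls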;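 further: integrated fluorescence ratio F max minus min over baseline F0; higher response in RGS4-induced cells means RGS4 inhibition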
RGS4 uninduced = counter-screen for RGS4 inhibitors: effect in non-induced cells. shares compounds with RGS4 block. HEK293 M3R non-induced, carbachol calcium Fluo-4; submaximal (EC20) carbachol stimulus; buffer wells 0%, carbachol control wells 100%. activity (percent), % at 10 µM. actives 20% (n = 1,900). AID 493000; call rule not given here;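 further: RGS4 induction absent so cells express M3R without RGS4; higher means more calcium signal and flags a non-specific hit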
RGS4 inh ctr2 = signal in non-induced cells without carbachol, RGS4 inhibitor counter-screen | actives 22% (n = 1,900) | HEK293 M3R/RGS4 non-induced, Fluo-4 calcium, no carbachol; normalised: buffer wells 0%, carbachol wells 100% | calcium response (agonist-mode artifact), % at 10 µM | shares compounds with RGS4 block | AID 493001;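 active means duplicate-averaged calcium rise in uninduced cells above buffer wells' mean plus 5 SD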
A number is an active result; 0 = inactive; - = not tested or not shown.

SMILES	RGS4 pot	MrgX1 ag	RGS4 block	MrgX1 PAM	MrgX1 antagonist	RGS4 inh valid	RGS4 uninduced	RGS4 inh ctr2
CC1CC(C)CN(CCCn2c(=S)[nH]c3ccccc3c2=O)C1 (stereo not given)	0	0	13	0	0	92%	77%	11%
Cc1ccc(C)c(N(Cc2cc3ccc(C)cc3[nH]c2=O)C(=O)c2ccco2)c1	0	0	0	0	0	0	0	0
CCOC(=O)c1sc(-c2ccccc2)cc1NC(=O)Nc1ccc([N+](=O)[O-])cc1	0	0	0	0	0	-	-	-
O=C(CSC1=NS(=O)(=O)c2ccccc21)Nc1ccccc1	0	0	9.4	0	0	25%	0	0
N#CC1=C2N=C(N)c3ccccc3N2C2=C(C(=O)CCC2)C1c1ccc(Cl)cc1 (stereo not given)	0	0	7.51	0	0	19.5%	28.5%	24.5%
CSc1n[nH]c(NCc2ccc(C)cc2)n1	0	0	0	0	0	-	-	-
NC(=O)CC(NC(=O)Cc1ccc(Br)cc1)c1ccc(NC2CCCC2)c([N+](=O)[O-])c1 (stereo not given)	0	0	0	0	0	0	0	0
COc1ccc(O[C@H]2C=C[C@@H](c3ccccc3)O[C@@H]2COC(=O)CC/C(C)=N/O[C@@H](C)c2cc(-c3c(C)cc(C)cc3C)no2)cc1	0	-	0	-	-	-	-	-
O/N=C/c1cn(-c2ccccc2)nc1-c1ccc2c(c1)OCCO2	0	0	0	0	0	-	-	-
Cc1ccc(Nc2nnc(SCC(=O)Nc3cc(C(=O)O)ccc3C)s2)c(C)c1	0	0	0	0	0	-	-	-
O=C(CCl)c1ccc2c(c1)CCN2C(=O)C1CCCCC1	0	0	0	0	0	0	0	14%
O=C(Nc1nnc(-c2ccccn2)o1)c1cccc(Cl)c1	0	0	0	0	0	-	-	-
COc1cc(/C=C2/C(=O)NN(c3ccc(Cl)cc3)C2=O)ccc1OC(=O)c1ccco1	0	0	0	0	0	-	0	8.5%
COc1ccc(N2CC(C(=O)N/N=C/c3cc([N+](=O)[O-])ccc3O)CC2=O)cc1 (stereo not given)	0	0	4.98	0	0	5.0%	0	0
N#Cc1c(-c2ccco2)cc(C2CC2)nc1N	0	0	5	0	0	5.0%	0	0
CCCNC(=O)c1nnsc1S(=O)c1ccc(Cl)cc1 (stereo not given)	0	-	7.2	-	-	12%	0	22%
Nc1nc(Nc2ccccc2F)sc1C(=O)c1ccccc1	0	0	6.5	0	0	28%	0	0
Cc1ccc(C)c(-c2cc(C(=O)Nc3sc(C)c(C)c3C(N)=O)c3ccccc3n2)c1	0	0	0	0	0	-	0	7.0%
CCN1C/C(=N\S(=O)(=O)/N=C2\CN(CC)C(=O)N2CC)N(CC)C1=O	0	0	0	0	0	-	-	-
Oc1cccc2ccc(N3CCOCC3)nc12	0	0	0	0	0	-	-	-
CCn1cc(CN2CCCC(C(=O)Nc3cccc(-c4cc5ccccc5[nH]4)c3)C2)cn1 (stereo not given)	0	0	0	0	0	-	-	-
CCN(C#N)c1nc(NC(C)C)nc(NC(C)(C)C)n1	0	0	5.07	0	0	7.0%	0	0
CCOC1=C/C(=C/c2c(N)n3nc(CC(=O)N4CCCCC4)sc3nc2=O)C=CC1=O	0	0	0	0	0	-	-	-
CCC(=O)N1CCc2cc(Br)cc(S(=O)(=O)N3CCCCC3CC)c21 (stereo not given)	0	0	0	0	0	-	-	-
O=C(NCc1cccnc1)/C(=C/c1ccc(Cl)cc1)NC(=O)c1ccccc1	0	0	0	0	0	0	0	0
O=C(CNC(=O)c1ccc([N+](=O)[O-])cc1)c1ccccc1	0	0	0	0	0	-	-	-
